# According to paper PMC6322912 (Biochemistry, 2018):
# Target: T1, SAMHD1 (Homo sapiens, UniProt Q9Y3Z3)
# Assay: b4NPP–SAMHD1 HTS
# Format: biochemical
# Details: increasing concentrations of dGTP; normalized to no dGTP
# How it was run: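 Recombinant SAMHD1 was expressed in E. coli BL21* as an MBP fusion, tag-cleaved, and purified by heparin and size-exclusion chromatography. Nucleotide was added, then 2 mM final b4NPP. A410 was read over 45 min; rates came from 0–20 min slopes, with no-enzyme baseline.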
# T1 sequence (Q9Y3Z3 whole entry): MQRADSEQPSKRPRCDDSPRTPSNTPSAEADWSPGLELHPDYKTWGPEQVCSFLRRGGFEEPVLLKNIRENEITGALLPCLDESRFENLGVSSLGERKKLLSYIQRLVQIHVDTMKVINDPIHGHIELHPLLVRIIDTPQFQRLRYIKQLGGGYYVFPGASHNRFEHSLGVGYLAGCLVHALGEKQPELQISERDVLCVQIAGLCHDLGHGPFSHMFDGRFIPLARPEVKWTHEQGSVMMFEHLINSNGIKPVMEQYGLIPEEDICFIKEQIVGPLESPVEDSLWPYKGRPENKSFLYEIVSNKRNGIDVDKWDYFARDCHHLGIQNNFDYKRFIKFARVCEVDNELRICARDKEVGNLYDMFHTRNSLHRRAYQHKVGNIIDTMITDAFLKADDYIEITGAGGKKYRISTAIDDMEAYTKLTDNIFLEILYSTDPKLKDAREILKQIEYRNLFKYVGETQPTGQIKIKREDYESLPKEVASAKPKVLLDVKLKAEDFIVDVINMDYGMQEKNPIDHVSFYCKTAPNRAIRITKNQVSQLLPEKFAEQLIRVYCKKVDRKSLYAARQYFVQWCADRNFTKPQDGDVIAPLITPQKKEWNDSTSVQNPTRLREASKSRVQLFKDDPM
row,SMILES,Inhibition of SAMHD1-mediated b4NPP hydrolysis
1,Nc1nc2c(ncn2[C@H]2C[C@H](O)[C@@H](COP(=O)(O)OP(=O)(O)OP(=O)(O)O)O2)c(=O)[nH]1 [dGTP],completely inhibited

# Target: T1, SAMHD1
# Assay: Dose–response SAMHD1 dNTPase assay
# Format: biochemical
# Details: not given
row,SMILES,IC50
1,Nc1cc(-c2ccncc2)c[nH]c1=O [Amrinone],< 250 µM
2,CN1C[C@H](C(=O)N[C@]2(C)O[C@@]3(O)[C@@H]4CCCN4C(=O)[C@H](Cc4ccccc4)N3C2=O)C=C2c3cccc4[nH]cc(c34)C[C@H]21 [Ergotamine],< 250 µM
3,CC[C@H](c1ccc(O)cc1)[C@@H](CC)c1ccc(O)cc1 [Hexestrol],< 250 µM
4,N[C@@H](Cc1cc(I)c(Oc2cc(I)c(O)c(I)c2)c(I)c1)C(=O)O [L-Thyroxine],< 250 µM
5,COC(=O)c1ccc(O)c2nc3c(C=O)c(O)cc(O)c3nc12 [Lomofungin],< 250 µM
6,CC(C)(O)c1ccccc1CC[C@@H](SCC1(CC(=O)O)CC1)c1cccc(/C=C/c2ccc3ccc(Cl)cc3n2)c1 [Montelukast],< 250 µM
7,CC1=C(CC(=O)O)c2cc(F)ccc2/C1=C\c1ccc([S+](C)[O-])cc1 (stereo not shown) [Sulindac],< 250 µM
8,CC1=C(/C=C/C(C)=C/C=C/C(C)=C/C(=O)O)C(C)(C)CCC1 [retinoic acid],< 250 µM

# Same assay, conditions: 150 μM dCTP substrate; tetramer preformed with 10 μM GTP and 25 μM dATPαS
row,SMILES,Inhibition of preactivated SAMHD1 dCTPase activity
1,"Nc1nc2c(ncn2[C@H]2C[C@H](O)[C@@H](COP(O)(=S)OP(=O)(O)OP(=O)(O)O)O2)c(=O)[nH]1 (stereo partly drawn) [dGTPαS, deoxyguanosine triphosphate α S]",inhibition

# Same assay, conditions: read-out: SAMHD1 inhibition in dose–response dNTPase assays
row,SMILES,inhibition at 500 µM
1,CCCCCOC(=O)Nc1nc(=O)n([C@@H]2O[C@H](C)[C@@H](O)[C@H]2O)cc1F [Capecitabine],~25%
2,Nc1nc2c(ncn2CCC(CO)CO)c(=O)[nH]1 [Penciclovir],~25%
3,CC(=O)CCCCn1c(=O)c2c(ncn2C)n(C)c1=O [Pentoxifylline],~25%
